Measured values taken from ChEMBL document CHEMBL6074625, “Thiazolidine-2,4-dione hybrids as dual alpha-amylase and alpha-glucosidase inhibitors: design, synthesis, in vitro and in vivo anti-diabetic evaluation” (RSC Med Chem, 2024).
pIC50: −log10 of the molar value. Active and inactive are the calls of the source. The calls are words filed in the database; no cut-off is given here.

What was measured:
PANC-1 [1] = experiment: Cytotoxicity against human PANC-1 cells assessed as inhibition of cell viability at upto 100 uM incubated for 24 hrs by MTT assay; format: toxicity, cell-based; conditions: panc-1, 24 h
Outline: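 PANC-1 cells seeded at 9 × 10³ per well, triplicate, 24 h at 37 °C, 5% CO₂. Treated with 5, 10, 20, 40, 60, 80 and 100 μM for another day. MTT (5 mg mL⁻¹ stock) 3 h at 37 °C, plates centrifuged, formazan dissolved in DMSO 30 min dark, A570. Viability compared by one-way ANOVA with Tukey test.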

Rattus norvegicus [2] = species on record: Rattus norvegicus; experiment: Anti-diabetic activity against STZ-induced diabetic Wistar rat model assessed as increase increase in number of basophils level; format: functional, organism-based
Outline: (§1)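 STZ-diabetic Wistar rats in six groups (normal, vehicle 0.5% CMC oral, STZ, STZ + test compounds, STZ + pioglitazone); oral treatment started day 14 after STZ on day 1. Markers measured in serum, pancreatic homogenate or whole blood, as named in each line. Groups compared by one-way ANOVA.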

Rattus norvegicus [3] = species on record: Rattus norvegicus; experiment: Anti-diabetic activity in high glucose induced alpha-amylase expression in fasted STZ-induced diabetic Wistar rat model assessed as alpha-glucosidase level in pancreas by measuring minimum fractional index incubated for 23 hrs and measured after 24 hrs by flow cytometric analysis (reference value: 3063 + 149.2); format: functional
PANC-1 [4] = experiment: Anti-diabetic activity against high glucose induced human PANC-1 cells assessed as decrease in glucose induced alpha-glucosidase expression by measuring by measuring minimum fractional index at 5 uM incubated for 23 hrs and measured after 24 hrs by flow cytometric analysis (reference value: 4361 +/- 257.83); format: functional
Rattus norvegicus [5] = experiment: Antidiabetic activity against streptozotocin-induced Wistar rat assessed as increase in serum SGPT level at 10 mg/kg, po administered for 21 days measured on day 35; format: functional, organism-based; conditions: time 35.0 day; outline: as §1
Rattus norvegicus [6] = species on record: Rattus norvegicus; experiment: Anti-inflammatory activity in STZ-induced diabetic Wistar rat model assessed as […] level in serum by ELISA method; format: functional, organism-based; outline: as §1
Rattus norvegicus [7] = experiment: Antidiabetic activity against streptozotocin-induced Wistar rat assessed as decrease in total cholesterol at 10 mg/kg, po administered for 21 days measured on day 35; format: functional, organism-based; conditions: time 35.0 day; outline: as §1
Rattus norvegicus [8] = species on record: Rattus norvegicus; experiment: Anti-diabetic activity in high glucose induced alpha-amylase expression in fasted STZ-induced diabetic Wistar rat model assessed as alpha-amylase level in pancreas by measuring minimum fractional index incubated for 23 hrs and measured after 24 hrs by flow cytometric analysis (reference value: 2590 + 199.74); format: functional
[9] = Toxicity against STZ-induced diabetic Wistar rat model assessed as body weight loss at 10 mg/kg, po measured on day 14; format: organism-based; conditions: in vivo, 336 h, time 14 day
Outline: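 STZ given on day 1; oral treatment started day 14, with vehicle 0.5% CMC in controls. Six groups: normal, vehicle, STZ, STZ + two test compounds, STZ + pioglitazone. Blood glucose (tail puncture, glucometer) and body weight recorded on days 1, 4, 14 and 35. One-way ANOVA.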

Rattus norvegicus [10] = experiment: Antidiabetic activity against streptozotocin-induced Wistar rat assessed as increase creatinine level in serum at 10 mg/kg, po administered for 21 days measured on day 35; format: functional, organism-based; conditions: time 35.0 day; outline: as §1
Rattus norvegicus [11] = species on record: Rattus norvegicus; experiment: Anti-diabetic activity against STZ-induced diabetic Wistar rat model assessed as increase increase in number of neutrophils level; format: functional, organism-based; outline: as §1
Rattus norvegicus [12] = experiment: Antidiabetic activity against streptozotocin-induced Wistar rat assessed as increase in serum SGOT level at 10 mg/kg, po administered for 21 days measured on day 35; format: functional, organism-based; conditions: time 35.0 day; outline: as §1
Rattus norvegicus [13] = species on record: Rattus norvegicus; experiment: Anti-inflammatory activity in STZ-induced diabetic Wistar rat model assessed as decrease in IL-1beta level in blood by ELISA method
PANC-1 [14] = experiment: Antioxidant activity in human PANC-1 cells assessed as decrease in high glucose induced ROS production by measuring minimum fractional index at 5 uM incubated for 24 hrs by DCFDA-staining based flow cytometry analysis; format: functional
Outline: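 PANC-1 cells (1 × 10⁵/well) grown 24 h at 37 °C, 5% CO₂, then pre-treated 1 h with 5 μM compound. Exposed to glucose (stated 10 μM) for 23 h. Stained with 10 μM DCFH-DA for 30 min at 37 °C, rinsed, and ROS read by flow cytometry as DCFDA/FITC mean fluorescence intensity.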

Rattus norvegicus [15] = species on record: Rattus norvegicus; experiment: Anti-diabetic activity against STZ-induced diabetic Wistar rat model assessed as increase increase in number of eosinophils level; format: functional, organism-based; outline: as §1
Rattus norvegicus [16] = experiment: Antidiabetic activity against streptozotocin-induced Wistar rat assessed as reduction in serum ALP level at 10 mg/kg, po administered for 21 days measured on day 35; conditions: time 35.0 day
Rattus norvegicus [17] = species on record: Rattus norvegicus; experiment: Anti-diabetic activity against STZ-induced diabetic Wistar rat model assessed as increase increase in number of haemoglobin level; format: functional, organism-based; outline: as §1
[18] = biological target: alpha-glucosidase (Saccharomyces cerevisiae); experiment: Inhibition of Saccharomyces cerevisiae alpha-glucosidase using 4-nitrophenyl-alpha-D-glucopyranoside as substrate incubated with compound for 15 to 20 min by absorbance based analysis
INS1 = experiment: Cytotoxicity against rat INS1 cells assessed as inhibition of cell viability at upto 100 uM incubated for 24 hrs by MTT assay; format: toxicity, cell-based; conditions: ins1, 24 h
Outline: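 INS-1 MTT run as for PANC-1: 20 × 10³ cells per well in triplicate, 24 h at 37 °C/5% CO₂, then 5–100 μM (7 levels) for another day. MTT (5 mg mL⁻¹ stock) 3 h, centrifugation, DMSO solubilisation 30 min in dark, absorbance at 570 nm.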

[19] = Inhibition of porcine pancreatic alpha-amylase using starch as substrate preincubated for 10 min followed by substrate addition and measured after 20 min by absorbance based analysis; set-up: species or system Sus scrofa
Outline: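 Porcine α-amylase (1 U mL⁻¹) pre-incubated with compound 10 min at 25 °C in phosphate buffer pH 6.8. 1% starch added, then 15 min at 37.5 ± 2 °C. Quenched with DNS reagent, heated 70 °C 20 min, diluted with buffer, A540 read, in triplicate. Final concentrations 100–1 μM from DMSO dilutions; IC50 from a linear fit of % inhibition at y = 50.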

Rattus norvegicus [20] = experiment: Antidiabetic activity against STZ-induced oxidative stress in Wistar rats model assessed as increase in SOD level in pancreatic tissue at 10 mg/kg, po administered for 21 days measured on day 35 by absorbance based UV-spectroscopic analysis; conditions: time 35.0 day
Rattus norvegicus [21] = experiment: Anti-diabetic activity against in streptozotocin-induced diabetic Wistar rat model assessed as reduction in blood glucose level at 10 mg/kg, po administered as single dose and measured upto 120 min by oral glucose tolerance test; format: functional, organism-based
Outline: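 Wistar rats fasted 16 h, given a single oral 10 mg kg⁻¹ dose, then oral glucose 2 g kg⁻¹ immediately. Blood glucose taken by tail puncture with a glucometer at 0, 15, 30, 60, 90 and 120 min. Groups compared by ANOVA.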

Rattus norvegicus [22] = species on record: Rattus norvegicus; experiment: Anti-diabetic activity against STZ-induced diabetic Wistar rat model assessed as increase increase in number of lymphocytes level; format: functional, organism-based; outline: as §1
Rattus norvegicus [23] = experiment: Antidiabetic activity against streptozotocin-induced Wistar rat assessed as increase BUN level in serum at 10 mg/kg, po administered for 21 days measured on day 35; format: functional, organism-based; conditions: time 35.0 day; outline: as §1
PANC-1 [24] = experiment: Anti-diabetic activity against high glucose induced human PANC-1 cells assessed as decrease in glucose induced alpha-amylase expression by measuring by measuring minimum fractional index at 5 uM incubated for 23 hrs and measured after 24 hrs by flow cytometric analysis (reference value: 2887 +/- 95.87); format: functional

SMILES | Activity (PANC-1 [1]) | Activity (Rattus norvegicus [2]) | Activity index (Rattus norvegicus [3]) | Activity_index (PANC-1 [4]) | Activity (Rattus norvegicus [5]) | Activity (Rattus norvegicus [6]) | Activity (Rattus norvegicus [7]) | Activity index (Rattus norvegicus [8]) | Activity [9] | Activity (Rattus norvegicus [10]) | Activity (Rattus norvegicus [11]) | Activity (Rattus norvegicus [12]) | Activity (Rattus norvegicus [13]) | Activity_index (PANC-1 [14]) | Activity (Rattus norvegicus [15]) | Activity (Rattus norvegicus [16]) | Activity (Rattus norvegicus [17]) | IC50 [18] [µM] | Activity (INS1) | pIC50 [19] | further results
C=CCOc1ccc(/C=C2\SC(=O)N(Cc3cccc([N+](=O)[O-])c3)C2=O)cc1OCC | Non-toxic | Active | 132 | 2242 | Active | Active | Active | 676 | Toxic | Active | Active | Active | Active | 97.6 | Active | Active | Active | 9.8 | Non-toxic | 4.77 | Activity (Rattus norvegicus [20]): Active; Activity (Rattus norvegicus [21]): Active; Activity (Rattus norvegicus [22]): Active; Activity (Rattus norvegicus [23]): Active; Activity_index (PANC-1 [24]): 797
C#CCOc1ccc(/C=C2\SC(=O)N(Cc3cccc([N+](=O)[O-])c3)C2=O)cc1OCC | Non-toxic | Active | 2540 | 752 | Active | Active | Active | 2250 | Toxic | Active | Active | Active | Active | 85.2 | Active | Active | Active | 5.15 | Non-toxic | 5.04 | Activity (Rattus norvegicus [20]): Active; Activity (Rattus norvegicus [21]): Active; Activity (Rattus norvegicus [22]): Active; Activity (Rattus norvegicus [23]): Active; Activity_index (PANC-1 [24]): 109
